The results in this text go back to ChEMBL document CHEMBL4028864 (J Med Chem, 2017).

For data set [1], the target named is SRSF protein kinase 3 (Homo sapiens) (UniProt Q9UPE1). Nature of the data set: Inhibition of wild type human SRPK3 (P41 to P567 residues) expressed in bacterial cells assessed as residual activity at 1 uM by KINOMEscan assay relative to control. It is filed as cell-based.
A further data set deals with HEL 92.1.7. Nature of the data set: cells. It is filed as functional, cell-based. Conditions: Homo sapiens, HEL 92.1.7, 36 h.
In another data set the test system is HCT-116. In words: Antiproliferative activity against human HCT116 cells after 72 hrs by MTT assay. It is filed as functional, cell-based. Particulars: HCT-116, 72 h. (Tetrazolium assays rely on reduction of a dye to a coloured formazan, in cell work by metabolically active cells.)
The next data set relates to TAMH. Nature of the data set: cells. It is filed as ADME, cell-based. Conditions: Mus musculus, 24 h.
A short description of data set [2]: Terminal half life in Wistar rat at 1 mg/kg, iv by LC-MS/MS analysis. It is filed as ADME, organism-based. Particulars: in vivo, read-out: beta t1/2 (converted). Summed up:
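Wistar rats given a single 1 mg/kg iv dose. Plasma concentration–time profiles were plotted as mean ± SEM and sampled through 24 h postdose. Values were taken from the iv profile.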

pIC50: −log10 of the molar value.

Chain of SRSF protein kinase 3 (Homo sapiens) (Q9UPE1 whole entry, the tested form may be a part): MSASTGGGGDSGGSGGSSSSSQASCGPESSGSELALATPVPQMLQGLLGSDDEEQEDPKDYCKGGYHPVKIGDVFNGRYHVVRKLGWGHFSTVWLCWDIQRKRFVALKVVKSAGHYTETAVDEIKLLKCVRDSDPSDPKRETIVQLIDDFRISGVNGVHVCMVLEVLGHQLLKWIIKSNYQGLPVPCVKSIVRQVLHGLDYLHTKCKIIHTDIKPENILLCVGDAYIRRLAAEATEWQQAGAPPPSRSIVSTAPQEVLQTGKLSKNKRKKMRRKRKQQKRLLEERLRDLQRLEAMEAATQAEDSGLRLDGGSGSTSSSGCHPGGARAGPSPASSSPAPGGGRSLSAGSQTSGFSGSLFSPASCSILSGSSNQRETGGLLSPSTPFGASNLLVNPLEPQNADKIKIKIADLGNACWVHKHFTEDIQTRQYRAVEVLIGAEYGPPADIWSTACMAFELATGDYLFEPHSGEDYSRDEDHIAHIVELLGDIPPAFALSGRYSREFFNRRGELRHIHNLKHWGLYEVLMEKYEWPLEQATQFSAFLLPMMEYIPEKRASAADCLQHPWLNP

The term pIC50 denotes the IC50 on a negative log10 scale, so that one unit is a factor of ten. Low readings indicate a large IC50, high ones a small IC50. As for `O=C(CCCCCCn1cc(-c2ncnc3[nH]ccc23)cn1)NO`, the Activity in data set [1] was 18%. In addition, the values for the pIC50 in the data set on HEL 92.1.7, with HCT-116 and in the data set on TAMH were 5.88, 5.63 and 5.33, respectively. In data set [2], the half-life is 21 min.
